These results are taken from ChEMBL document CHEMBL4610116, “Salicylanilide Analog Minimizes Relapse of Clostridioides difficile Infection in Mice” (J Med Chem, 2020).

The nature of series [1]: Cmax in non-antibioticc-treated C57Bl/6J mouse at 0.3 mg/kg, iv and measured after 5 mins to 24 hrs by LC/MS-SRM analysis. The class given is ADME, organism-based. The arrangement: dose 0.3 mg/kg, route intravenous. Particulars: in vivo. An outline of the steps:
(§1)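 Non-antibiotic-treated C57Bl/6J mice given a single i.v. dose of 0.3 mg/kg; n = 3 per time point. Bled at 5, 10, 30 min and 1, 2, 4, 8, 24 h. Plasma mixed with 2 volumes acetonitrile containing internal standard, centrifuged, supernatant quantified by LC/MS-SRM.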

Series [2] in a line: Tmax in non-antibioticc-treated C57Bl/6J mouse at 0.3 mg/kg, iv and measured after 5 mins to 24 hrs by LC/MS-SRM analysis. The class given is ADME, organism-based. Particulars: in vivo. An outline of the steps:
as §1

Series [3] can be described thus: Instantaneous volume of distribution in non-antibioticc-treated C57Bl/6J mouse at 0.3 mg/kg, iv and measured after 5 mins to 24 hrs by LC/MS-SRM analysis. The class given is ADME, organism-based. Particulars: in vivo. The essentials:
as §1

Series [4] is described as follows: Clearance in non-antibioticc-treated C57Bl/6J mouse at 0.3 mg/kg, iv and measured after 5 mins to 24 hrs by LC/MS-SRM analysis. Format: ADME, organism-based. Conditions: in vivo. The essentials:
as §1

A short description of series [5]: Tmax in cefoperazone-treated C57Bl/6J mouse at 1 mg/kg, po dosed each day for 5 days by LC/MS-SRM analysis. Format: ADME, organism-based. Conditions: in vivo. The essentials: (§2)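 C57Bl/6J mice pre-treated with cefoperazone 0.5 mg/mL in drinking water for 10 days, then a 2-day washout. Oral dose of 1 mg/kg given daily for 5 days. Bled at 5, 10, 30 min and 1, 2, 4, 10, 24 h after dosing on the first and final days; n = 3 per time point. Plasma mixed with 2 volumes acetonitrile containing internal standard, centrifuged, supernatant analysed by LC/MS-SRM.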

Series [6] in a line: AUC in cefoperazone-treated C57Bl/6J mouse at 1 mg/kg, po dosed each day for 5 days by LC/MS-SRM analysis. Format: ADME, organism-based. Particulars: in vivo. An outline of the steps: as §2
Series [7] can be described thus: Oral bioavailability in cefoperazone-treated C57Bl/6J mouse at 1 mg/kg dosed each day for 5 days by LC/MS-SRM analysis. Format: ADME, organism-based. Particulars: in vivo.
Series [8] is described as follows: Ratio of Cmin in cecum of cefoperazone-treated C57Bl/6J mouse at 1 mg/kg, po dosed each day for 5 days and measured over 24 hrs post last dose by LC/MS-SRM analysis to MIC for antimicrobial activity against Clostridioides difficile CD10463 incubated for 20 to 24 hrs by broth microdilution method. Format: ADME, organism-based. Conditions: in vivo. On the technique in general: In broth dilution the organism is exposed to a series of concentrations in liquid medium.

The nature of series [9]: Cytotoxicity in HEK293T/17 cells assessed as reduction in cell viability incubated for 16 hrs by MTS assay. Format: cell-based. Conditions: human. An outline of the steps: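 HEK 293T/17 cells seeded at 2 × 10⁴ per well in DMEM and allowed to adhere 24 h at 37°C, 5% CO₂. Exposed to 0.020–40 µM compound in DMEM for 16 h, then MTS read-out after 1 h at 37°C. Normalized to untreated cells and to 0.2 mM digitonin; duplicates.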
Background: Tetrazolium assays rely on reduction of a dye to a coloured formazan, in cell work by metabolically active cells.

The nature of series [10]: Toxicity in sheep RBC assessed as induction of hemolysis at 0.625 to 80 uM incubated for 1 hr at 37 degC relative to control. The class given is cell-based, Ovis aries, Erythrocyte. Conditions: sheep red blood cells (erythrocytes), read-out: Activity. The essentials:
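Sheep erythrocytes washed three times in PBS pH 7.4. A 3% suspension mixed 1:1 with compound in PBS, final 0.625–80 µM, for 1 h at 37°C. Centrifuged at 500 × g and supernatant absorbance read at 540 nm. 1% Triton X-100 served as positive control and 1.6% DMSO in PBS as negative control.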

Series [11] concerns Clostridioides difficile. Nature of the series: Suppression of relapse of Clostridioides difficile 630 infection in cefoperazone-treated C57BL/6J mouse model of recurrent Clostridioides difficile 630 infection assessed as reduction in body weight loss at 5 mg/kg, po for 5 days from day 4 to 9 after infection with spores. Format: functional, organism-based. The essentials: (§3)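 Five-week-old C57BL/6J mice of both sexes given cefoperazone 0.5 mg/ml in drinking water for 5 days, then a 2-day washout. Oral challenge with C. difficile 630 spores on day 0. Oral gavage in 2-(hydroxypropyl)-cyclodextrin vehicle on days 4–9; n = 6 per group. Body weight recorded daily. Feces or cecal contents suspended 1:10 in PBS, serially diluted and plated on TCCFA, incubated anaerobically at 37°C for 24 h; results as CFU/g.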

In series [12] the test system is Clostridioides difficile. The experiment in a line: Suppression of relapse of Clostridioides difficile 630 infection in cefoperazone-treated C57BL/6J mouse model of recurrent Clostridioides difficile 630 infection assessed as reduction in microbial load (total vegetative cells plus spores) at 5 mg/kg, po for 5 days from day 4 to 9 after infection with spores. Format: functional, organism-based. An outline of the steps:
as §3

Series [13] relates to Clostridioides difficile. Nature of the series: Suppression of relapse of Clostridioides difficile 630 infection in cefoperazone-treated C57BL/6J mouse model of recurrent Clostridioides difficile 630 infection assessed as reduction in microbial load (total vegetative cells plus spores) in cecal content at 5 mg/kg, po for 5 days from day 4 to 9 after infection with spores measured on day day 14. Format: functional, organism-based. The essentials: as §3

A short description of series [14]: Effect on gut microbiota in cefoperazone-treated C57BL/6J mouse model of recurrent Clostridioides difficile 630 infection assessed as increase in alpha-diversity at 5 mg/kg, po for 5 days from day 4 to 9 after infection with spores measured on day day 14 by 16S rRNA Illumina sequencing analysis. Particulars: in vivo, 120 h. Format: ADME, organism-based. The essentials:
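Recurrent CDI model in cefoperazone-treated C57BL/6J mice challenged with strain 630 and gavaged on days 4–9 (n = 6 per group). Cecal tissue snips collected at necropsy underwent 16S rRNA gene community sequencing on Illumina MiSeq.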

Structures are written as SMILES. Calls of active or inactive are those of the source. The rule behind the calls is not given here. Where only a bound is given, the exact number is not on record here.

By Cmax is commonly meant the maximum level reached in the sampled fluid or tissue. What is called Tmax is the time at which the peak concentration occurs. The term clearance denotes a measure of how efficiently the substance is removed, as volume per time. High values mean a high capacity for elimination, low ones a low capacity for elimination. Broadly, the AUC is concentration integrated over time. Lower therefore signals low exposure. One may read the bioavailability as dose-corrected exposure relative to a reference, in per cent. The low end stands for little systemic uptake, the high end for much systemic uptake. In [1], `O=C(Nc1cc(C(F)(F)F)c(Oc2ccc(Cl)cc2)c(C(F)(F)F)c1)c1cc(Cl)cc(Cl)c1O` displayed a Cmax of 1630 nM. Further, the results for the time of peak concentration (Tmax) in [2] and in series [5] were 0.17 h and 2 h, respectively. Further, in series [3], the Vc was determined as 8.5 mL. The clearance in series [4] turned out to be 1 mL/min/kg. Moreover, the AUC at 120 h in series [6] came to 23.2 µM·h. In series [7], this compound gave a bioavailability of 76%. Further, the Ratio in series [8] came out at 100. Further, the figures for the Activity in series [9] and in series [14] were over 2.5 µM and “Non-Toxic”, respectively. Moreover, in series [10], the hemolysis at 1 h, up to 80 µM was under 2%. Also, the result in the series on Clostridioides difficile [11], in the series on Clostridioides difficile [12] and with Clostridioides difficile [13] was Active.
